pIC50: −log10 of the molar value. The source made the active and inactive calls. The calls are words filed in the database; no cut-off is given here.
Tests used:
PC-3 = experiment: Antiproliferative activity against human PC3 cells after 24 hrs by MTT assay; type: functional, cell-based; conditions: PC-3, 24 h
Vitamin D3 receptor = molecular target: T1, Vitamin D3 receptor (Homo sapiens, UniProt P11473); experiment: Displacement of fluormone VDR red from human full-length VDR after 4 hrs by fluorescence polarization assay
T1 sequence (P11473 whole entry): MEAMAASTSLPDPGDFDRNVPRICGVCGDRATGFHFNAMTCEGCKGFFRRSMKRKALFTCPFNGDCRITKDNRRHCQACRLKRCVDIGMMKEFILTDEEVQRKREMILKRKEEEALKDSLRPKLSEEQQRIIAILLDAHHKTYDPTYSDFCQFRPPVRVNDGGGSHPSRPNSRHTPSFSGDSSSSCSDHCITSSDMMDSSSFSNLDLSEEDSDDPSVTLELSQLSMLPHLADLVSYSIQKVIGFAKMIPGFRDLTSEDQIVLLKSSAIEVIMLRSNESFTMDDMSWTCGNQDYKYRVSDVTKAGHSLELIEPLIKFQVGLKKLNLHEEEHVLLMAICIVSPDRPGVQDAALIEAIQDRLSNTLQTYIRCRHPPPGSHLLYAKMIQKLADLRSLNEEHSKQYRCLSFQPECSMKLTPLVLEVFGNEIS

MCF7 [1] = experiment: Cell cycle arrest in human MCF7 cells expressing VDR siRNA assessed as accumulation at G0/G1 phase at 1 uM after 24 hrs by propidium iodide staining based flow cytometry (reference value: 49.17%); type: functional
MCF7 [2] = experiment: Induction of apoptosis in human MCF7 cells expressing scrambled siRNA assessed as early apoptotic cells at 1 uM after 24 hrs by Annexin-V-FITC/propidium iodide staining based flow cytometry (reference value: 0.93%); type: functional
MCF7 [3] = experiment: Induction of apoptosis in human MCF7 cells expressing scrambled siRNA assessed as necrotic cells at 1 uM after 24 hrs by Annexin-V-FITC/propidium iodide staining based flow cytometry (reference value: 0.16%); type: functional
MCF7 [4] = experiment: Induction of apoptosis in human MCF7 cells expressing VDR siRNA assessed as early apoptotic cells at 1 uM after 24 hrs by Annexin-V-FITC/propidium iodide staining based flow cytometry (reference value: 0.49%); type: functional
MCF7 [5] = experiment: Induction of apoptosis in human MCF7 cells expressing VDR siRNA assessed as necrotic cells at 1 uM after 24 hrs by Annexin-V-FITC/propidium iodide staining based flow cytometry (reference value: 0.15%); type: functional
MCF7 [6] = experiment: Induction of apoptosis in human MCF7 cells assessed as upregulation of p21 expression at 1 uM after 24 hrs by Western blot analysis; type: functional, cell-based
Outline: (§1)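 MCF-7 cells treated at 1 µM for 24 h. Lysates resolved by 10% SDS-PAGE and transferred to PVDF. Probed with rabbit anti-p21, anti-p27 and anti-Bax antibodies, with mouse anti-β-actin as loading control. HRP-conjugated secondary antibodies; bands detected on an infrared scanner.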

MCF7 [7] = experiment: Induction of apoptosis in human MCF7 cells assessed as upregulation of p27 expression at 1 uM after 24 hrs by Western blot analysis; type: functional, cell-based; outline: as §1
MCF7 [8] = experiment: Induction of apoptosis in human MCF7 cells assessed as upregulation of Bax expression at 1 uM after 24 hrs by Western blot analysis; type: functional, cell-based; outline: as §1
[9] = Half life in rat liver microsomes in presence of NADPH by HPLC method; type: ADME, microsome
Outline: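 Compounds incubated with rat liver microsomes plus NADPH. Remaining compound quantified by HPLC at 0, 5, 10, 20, 30, 45, 60 and 90 min, and half-life calculated.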

[10] = Half life in Sprague-Dawley rat at 5 mg/kg, iv by HPLC method; type: ADME, organism-based; conditions: in vivo
Outline: (§2)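 Male Sprague-Dawley rats, 180–220 g, n = 3 per group. Dosed iv at 5 mg/kg or ip at 20 mg/kg in ethanol/EL/saline (1:1:18). Plasma sampled at 0, 0.083, 0.167, 0.25, 0.5, 1, 2, 4, 8, 12 and 24 h and centrifuged 12000 rpm for 10 min. Plasma drug measured by HPLC; parameters by PK modelling; mean ± SD.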

[11] = Mean residence time in Sprague-Dawley rat at 5 mg/kg, iv by HPLC method; type: ADME, organism-based; conditions: in vivo; outline: as §2
[12] = AUC in Sprague-Dawley rat at 20 mg/kg, ip by HPLC method; type: ADME, organism-based; conditions: in vivo; outline: as §2
[13] = Half life in Sprague-Dawley rat at 20 mg/kg, ip by HPLC method; type: ADME, organism-based; conditions: in vivo; outline: as §2
[14] = Bioavailability in Sprague-Dawley rat at 20 mg/kg, ip by HPLC method; type: ADME, organism-based; conditions: in vivo; outline: as §2
MCF7 [15] = experiment: Antitumor activity against human MCF7 cells xenografted in Balb/c nude mouse assessed as increase in p21 expression at 10 mg/kg, ip administered three times a week for three weeks starting from day 7 after tumor cell inoculation by immunohistochemical analysis; type: functional, organism-based
MCF7 [16] = experiment: Antitumor activity against human MCF7 cells xenografted in Balb/c nude mouse assessed as increase in p27 expression at 10 mg/kg, ip administered three times a week for three weeks starting from day 7 after tumor cell inoculation by immunohistochemical analysis; type: functional, organism-based
Mus musculus = experiment: Hypercalcemic effect in Balb/c nude mouse xenografted with human MCF7 cells assessed as effect on serum calcium level at 10 mg/kg, ip administered three times a week for three weeks starting from day 7 after tumor cell inoculation measured on day 27 (reference value: 0.6 umol/ml); type: ADME, organism-based; conditions: in vivo

pIC50 (PC-3)	pIC50 (Vitamin D3 receptor)	half-life [9] [h]	half-life [10] [h]	MRT [11] [h]	AUC [12] [µg·h/mL]	half-life [13] [h]	bioavailability [14] [%]	SMILES	Activity (MCF7 [1]) [%]	Activity (MCF7 [2]) [%]	Activity (MCF7 [3]) [%]	Activity (MCF7 [4]) [%]	Activity (MCF7 [5]) [%]	Activity (MCF7 [6])	Activity (MCF7 [7])	Activity (MCF7 [8])	Activity (MCF7 [15])	Activity (MCF7 [16])	Activity (Mus musculus)
5.40	7.05	0.954	4.72	8.08	20.4	10.8	43.2	CCN(CC)CCNC(=O)c1ccc(C(CC)(CC)c2ccc(OCSC)c(C)c2)n1CC	50.3	1.31	0.34	0.47	0.51	Active	Active	Active	Active	Active	Non-Toxic
5.22	6.90	0.987	6.6	9.72	12	7.65	40.3	CCN(CC)CCNC(=O)c1cc(C(CC)(CC)c2ccc(OCS(=O)(=O)c3ccccc3)c(C)c2)cn1CC	50.69	1.21	0.46	0.7	0.25	Active	Active	Active	Active	Active	Non-Toxic

Reference: ChEMBL document CHEMBL4270638, “Sulfonyl-containing phenyl-pyrrolyl pentane analogues: Novel non-secosteroidal vitamin D receptor modulators with favorable physicochemical properties, pharmacokinetic properties and anti-tumor activity” (Eur J Med Chem, 2018)
